Legend:
[1] = target: T1, Polyunsaturated fatty acid 5-lipoxygenase (Rattus norvegicus, UniProt P12527); test: inhibitory activity against 5-lipoxygenase in rat basophilic leukemia cell line.; assay type: cell-based, RBL-1
T1 sequence (P12527 whole entry): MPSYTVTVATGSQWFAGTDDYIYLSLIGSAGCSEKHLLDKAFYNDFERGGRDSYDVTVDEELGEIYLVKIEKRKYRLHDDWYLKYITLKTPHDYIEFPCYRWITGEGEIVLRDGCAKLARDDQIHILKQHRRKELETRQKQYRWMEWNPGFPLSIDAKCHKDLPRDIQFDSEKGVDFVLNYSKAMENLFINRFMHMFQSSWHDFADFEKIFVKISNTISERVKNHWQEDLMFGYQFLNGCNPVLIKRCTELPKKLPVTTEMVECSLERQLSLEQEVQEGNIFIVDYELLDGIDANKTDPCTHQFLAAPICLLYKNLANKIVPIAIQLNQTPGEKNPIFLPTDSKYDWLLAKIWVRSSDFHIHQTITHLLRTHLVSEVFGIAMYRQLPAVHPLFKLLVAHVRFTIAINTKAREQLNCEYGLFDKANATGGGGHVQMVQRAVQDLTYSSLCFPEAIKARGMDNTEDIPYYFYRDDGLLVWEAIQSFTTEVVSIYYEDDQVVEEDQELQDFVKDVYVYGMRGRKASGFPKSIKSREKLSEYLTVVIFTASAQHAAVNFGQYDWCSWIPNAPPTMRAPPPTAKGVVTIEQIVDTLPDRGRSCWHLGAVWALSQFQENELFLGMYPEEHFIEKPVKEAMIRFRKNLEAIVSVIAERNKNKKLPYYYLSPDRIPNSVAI

[2] = Inhibition of IL-1 beta biosynthesis in human monocytes; assay type: functional, cell-based
Procedure, shortened: (§1)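 Human blood monocytes were isolated by ficoll-hypaque then elutriation and plated at 2×10^6 cells/mL in RPMI 1640 + 5% FBS. Compound in DMSO was added at 10, 3, 1, 0.3 and 0.1 μM for 1 h. Cells were then stimulated with Salmonella typhimurium LPS for about 20 h. Supernatant IL-1 was measured by ELISA and viability by MTT.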

[3] = target: Interleukin-1 beta (Homo sapiens) (UniProt P01584); test: Compound was evaluated for the inhibition of IL-1 beta release by human monocytes.
Interleukin-1 beta (Homo sapiens), sequence (P01584 whole entry, looked up): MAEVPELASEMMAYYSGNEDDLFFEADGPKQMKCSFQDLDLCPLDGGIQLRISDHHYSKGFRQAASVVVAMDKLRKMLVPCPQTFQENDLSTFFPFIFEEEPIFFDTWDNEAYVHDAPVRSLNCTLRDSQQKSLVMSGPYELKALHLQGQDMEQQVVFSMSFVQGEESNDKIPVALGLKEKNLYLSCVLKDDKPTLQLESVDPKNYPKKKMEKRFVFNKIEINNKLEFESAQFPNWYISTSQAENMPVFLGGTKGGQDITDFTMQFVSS

[4] = system: Crotalus adamanteus; test: Compound was evaluated for the inhibition of PLA2.; assay type: functional
[5] = target: T2, Polyunsaturated fatty acid 5-lipoxygenase (Rattus norvegicus) (UniProt P12527)
T2 sequence (whole entry): T1 sequence (P12527 whole entry)

[6] = target: Cyclooxygenase (Bos taurus) (UniProt O62664+O62698)
[7] = target: T2, Polyunsaturated fatty acid 5-lipoxygenase (Rattus norvegicus); test: Compound was evaluated for the inhibition of 5-LO (lipoxygenase); assay type: functional
Procedure, shortened: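 Enzyme source was a 1000g supernatant of homogenized RBL-1 cells, dosed to give 3300–3800 dpm net 5-HETE (9–20 μg cell protein/assay). Compound in 5% DMSO/0.2 M Tris pH 8.5 was preincubated with enzyme for 5 min at 37 °C in pH 7.0 phosphate buffer (EDTA, gelatin, glutathione, CaCl2, indomethacin). Then 0.042 mM [14C]arachidonic acid (final) was added, 2 min. Duplicates; IC50 by linear regression over three concentrations.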

[8] = species: Homo sapiens; test: Compound was evaluated for the inhibition of,IL-1beta biosynthesis.; assay type: functional; procedure, shortened: as §1
[9] = system: Crotalus adamanteus; test: Compound was evaluated for the inhibition of,PLA2.; assay type: functional
[10] = species: Homo sapiens; test: Compound was evaluated for the inhibition of, IL1-beta biosynthesis.; assay type: functional; procedure, shortened: as §1
[11] = target: T2, Polyunsaturated fatty acid 5-lipoxygenase (Rattus norvegicus); remark: listed apart in the source
[12] = system: Crotalus adamanteus; test: Compound was evaluated for the inhibition of, PLA2.; assay type: functional

SMILES	IC50 [1] [µM]	IC50 [2] [µM]	further results
CC(=O)ON(C)/C=C\C(=O)c1ccc(-c2ccccc2)cc1	> 25		
O=C(/C=C\NOCc1ccccc1)c1ccc(F)cc1	> 25		
COc1ccc2c(c1)c(CC(=O)O)c(C)n2C(=O)c1ccc(Cl)cc1			ID50 [3]: > 30 µM; ID50 [4]: > 1000 µM; ID50 [5]: > 25 µM
CC(C)(C)/C(O)=C/C=N/OCc1ccccc1	> 25		
CC(c1cc2ccccc2s1)N(O)C(N)=O (stereo unspecified) [ZILEUTON]			ID50 [6]: > 750 µM; ID50 [8]: >30 µM; ID50 [9]: > 1000 µM
CC(=O)ON(C)/C=C\C(=O)c1ccc([N+](=O)[O-])cc1	> 25		
CC(=O)ON(/C=C\C(=O)c1ccc(F)cc1)Cc1ccccc1	> 25	> 10	
COc1ccc(C(=O)/C(=C\N(C)O)c2ccc(OC)cc2)cc1	> 25		
COc1ccccc1/C(O)=C/C=N/OCc1ccccc1	> 25		
CC(=O)ON(/C=C\C(=O)C(C)(C)C)Cc1ccccc1	> 25		
CN(O)/C=C\C(=O)c1ccc(-c2ccccc2)cc1		> 10	
CSc1ccc(C(=O)/C(=C\N(C)O)c2ccc(F)cc2)cc1	> 25		
CC(=O)ON(C)/C=C\C(=O)c1ccc(Cl)cc1	> 25		
CC(=O)ON(/C=C\C(=O)c1ccc(Cl)cc1)Cc1ccccc1	> 25	> 10	
COc1ccccc1C(=O)/C=C\N(Cc1ccccc1)OC	> 25		
O=C(/C=C\N(O)Cc1ccc(-c2ccccc2)cc1)c1cccs1	> 25		
O=C(/C=C\N(O)Cc1ccccc1)c1ccc2ccccc2c1		5.4	

SMILES	IC50 [1] [µM]	IC50 [2] [µM]	further results
CC(=O)ON(/C=C\C(=O)c1ccc([N+](=O)[O-])cc1)Cc1ccccc1	> 25	> 10	
CC(C)(C)C(=O)/C=C\N(O)Cc1ccccc1	5	> 10	
O=C(/C=C\N(O)Cc1ccccc1)c1ccc(F)cc1		2.8	ID50 [6]: > 750 µM; ID50 [3]: 2.8 µM; ID50 [4]: > 1000 µM
CN(O)/C=C\C(=O)c1ccc(F)cc1	5	5.5	
CN(O)/C=C(\C(=O)c1ccccc1)c1ccccc1	> 25		
C/C(=C/N(C)O)C(=O)c1ccc(OCc2ccccc2)cc1	8.9		
O=C1CCN(c2ccccc2)N1 [PHENIDONE]			ID50 [6]: 6.9 µM; ID50 [10]: >30 µM; ID50 [11]: 0.48 µM; ID50 [12]: > 1000 µM
CON(/C=C\C(=O)c1ccc(F)cc1)Cc1ccccc1	> 25	> 10	
O=C(/C=C\NOCc1ccccc1)c1ccc(-c2ccccc2)cc1	> 25		
CC(=O)N(/C=C\C(=O)C(C)(C)C)OCc1ccccc1	> 25		
CN(O)/C=C\C(=O)c1ccc(OCc2ccccn2)cc1	10		
O=C(/C=C\N(O)Cc1ccc(-c2ccccc2)cc1)c1ccco1	3.1		
COC(=O)/C=C\N(O)Cc1ccc(OCc2ccccc2)cc1	4.8		
CC(=O)ON(C)/C=C\C(=O)c1ccc(OCc2ccccc2)cc1	> 25		
CC(=O)ON(/C=C\C(=O)c1ccc(-c2ccccc2)cc1)Cc1ccccc1	> 25	> 10	
CCCCCCCCCCN(O)/C=C\C(=O)c1ccc(F)cc1	13		

Now from value to compound, other results behind:

IC50 [1] [µM]	IC50 [2] [µM]	SMILES	further results
0.2	> 10	O=C(/C=C\N(O)c1ccccc1)c1ccc(F)cc1	
2	8.9	O=C(/C=C\N(O)Cc1ccccc1)c1ccncc1	
1.1	> 10	CN(O)/C=C\C(=O)c1ccc(OCc2ccccc2)cc1 [listing 1 of 2 here]	
0.75		CCc1c(N(O)/C=C\C(=O)c2ccc3ccccc3c2)ccc2ccccc12	
0.81		O=C(/C=C\N(O)c1ccccc1)c1ccc2ccccc2c1	
3		O=C(/C=C\N(O)Cc1ccc(-c2ccccc2)cc1)c1ccsc1	
0.25		C/C(=C/C(=O)c1ccc(F)cc1)N(O)Cc1ccccc1	
1.4	> 10	O=C(/C=C\N(O)Cc1ccc(Oc2ccccc2)cc1)C1CC1	
1.8	> 10	CN(O)/C=C\C(=O)c1ccc2ccccc2c1	
2.6		O=C(/C=C\N(O)Cc1ccc(OCc2ccccc2)cc1)C1CC1	
0.61	3.6	O=C(/C=C\N(O)Cc1ccccc1)c1ccc(Cl)c(Cl)c1	
1.5	2.1	O=C(/C=C\N(O)Cc1ccccc1)c1ccc(Cl)cc1	ID50 [6]: > 750 µM; ID50 [3]: 2.1 µM; ID50 [4]: > 1000 µM; ID50 [7]: 1.5 µM
1.9		CN(O)/C=C\C(=O)c1ccc(OCc2ccccc2)cc1 [listing 2 of 2 here]	
0.27	> 10	O=C(/C=C\N(O)C1CCCCC1)c1ccc(F)cc1	
0.24	> 10	CN(O)/C=C\C(=O)Sc1ccc2ccccc2c1	
0.4	7.7	O=C(/C=C\N(O)Cc1ccc2ccccc2c1)c1ccc(F)cc1	
1.5	9.9	O=C(/C=C\N(O)Cc1ccc2ccccc2c1)C1CC1	
3	5.2	O=C(/C=C\N(O)Cc1ccc(-c2ccccc2)cc1)c1ccc(F)cc1	
0.55	> 10	CN(O)/C=C\C(=O)c1ccc(Cl)cc1	
1.2	> 10	O=C(/C=C\N(O)Cc1ccc(-c2ccccc2)cc1)C1CC1	
1.7	> 10	O=C(/C=C\N(O)Cc1ccccc1)c1c(Cl)cccc1Cl	
0.25	3.6	O=C(/C=C\N(O)Cc1ccccc1)c1ccc(-c2ccccc2)cc1	
2.5	1.7	O=C(/C=C\N(O)Cc1ccccc1)c1ccc([N+](=O)[O-])cc1	
1.5	> 10	CN(O)/C=C\C(=O)c1ccc([N+](=O)[O-])cc1	
0.12	> 10	O=C(/C=C\N(O)CCc1ccccc1)c1ccc(F)cc1	
2.6	> 10	O=C(/C=C\N(O)C1CCCCC1)c1ccc2ccccc2c1	
0.91		CN(O)/C=C\C(=O)c1cc(C(F)(F)F)cc(C(F)(F)F)c1	
